Source: ChEMBL document CHEMBL1156157, “1,7-Disubstituted oxyindoles are potent and selective EP(3) receptor antagonists” (Bioorg Med Chem Lett, 2010)

Legend:
[1] = target: T1, Prostaglandin E2 receptor EP3 subtype (Homo sapiens, UniProt P43115); assay: Displacement of [3H]PGE2 from human EP3 receptor in buffer
T1 sequence (P43115 whole entry): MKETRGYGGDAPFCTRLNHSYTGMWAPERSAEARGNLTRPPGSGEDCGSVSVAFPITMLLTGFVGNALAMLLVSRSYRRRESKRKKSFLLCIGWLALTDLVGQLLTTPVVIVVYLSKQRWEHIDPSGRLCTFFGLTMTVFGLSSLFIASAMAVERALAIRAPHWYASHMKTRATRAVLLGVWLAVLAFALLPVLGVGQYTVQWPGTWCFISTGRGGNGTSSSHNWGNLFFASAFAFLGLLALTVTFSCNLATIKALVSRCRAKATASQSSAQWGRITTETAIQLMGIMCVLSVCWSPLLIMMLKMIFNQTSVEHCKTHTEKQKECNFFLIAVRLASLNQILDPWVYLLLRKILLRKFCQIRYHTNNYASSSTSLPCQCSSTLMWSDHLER

[2] = target: T1, Prostaglandin E2 receptor EP3 subtype; assay: Displacement of [3H]PGE2 from human EP3 receptor in presence of 10% human serum
[3] = Metabolic stability in human liver microsomes assessed as parent compound remaining after 30 mins; assay type: ADME, Microsome; settings: read-out: Stability
How it was run: (§1)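 Compounds incubated with liver microsomes from human, rat, mouse, dog or monkey. Read-out is percent parent compound remaining at 30 min of incubation.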

[4] = Metabolic stability in rat liver microsomes assessed as parent compound remaining after 30 mins; assay type: ADME, Microsome; settings: read-out: Stability; how it was run: as §1
[5] = Metabolic stability in mouse liver microsomes assessed as parent compound remaining after 30 mins; assay type: ADME, Microsome; settings: read-out: Stability; how it was run: as §1
[6] = Metabolic stability in dog liver microsomes assessed as parent compound remaining after 30 mins; assay type: ADME, Canis lupus familiaris, Microsome; settings: read-out: Stability; how it was run: as §1
Rattus norvegicus = species on record: Rattus norvegicus; assay: Antithrombotic activity in rat assessed as platelet aggregation; assay type: functional
How it was run: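 Functional EP3 antagonism measured in a rat platelet aggregation assay. Values reported as EC50 in nM.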

Cytochrome P450 3A4 [7] = target: T2, Cytochrome P450 3A4 (Homo sapiens, UniProt P08684); assay: Inhibition of human CYP3A4 using 7-benzyloxy-4-trifluoromethylcoumarin as substrate; assay type: ADME
T2 sequence (P08684 whole entry): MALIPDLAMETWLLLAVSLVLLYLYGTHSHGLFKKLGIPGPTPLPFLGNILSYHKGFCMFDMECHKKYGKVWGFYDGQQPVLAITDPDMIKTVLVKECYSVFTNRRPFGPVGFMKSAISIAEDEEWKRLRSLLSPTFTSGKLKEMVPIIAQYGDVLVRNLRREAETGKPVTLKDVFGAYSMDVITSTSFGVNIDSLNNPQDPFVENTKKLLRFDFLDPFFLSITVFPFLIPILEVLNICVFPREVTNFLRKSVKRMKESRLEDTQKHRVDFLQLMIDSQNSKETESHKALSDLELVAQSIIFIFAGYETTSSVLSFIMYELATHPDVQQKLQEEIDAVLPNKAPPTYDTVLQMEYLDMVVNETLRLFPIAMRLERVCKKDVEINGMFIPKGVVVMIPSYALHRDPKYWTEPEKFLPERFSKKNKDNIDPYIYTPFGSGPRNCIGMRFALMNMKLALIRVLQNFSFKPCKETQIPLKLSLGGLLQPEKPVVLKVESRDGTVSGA
How it was run: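 Inhibition of human CYP3A4 with 7-benzyloxy-4-trifluoromethylcoumarin (BFC) as substrate. Values given as IC50.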

[8] = target: T1, Prostaglandin E2 receptor EP3 subtype; assay: Partial displacement of [3H]PGE2 from human EP3 receptor in presence of 10% human serum
[9] = target: Prostaglandin E2 receptor EP2 subtype (Homo sapiens, UniProt P43116); assay: Binding affinity to human EP2 receptor by radioligand displacement assay
Prostaglandin E2 receptor EP2 subtype, sequence (P43116 whole entry): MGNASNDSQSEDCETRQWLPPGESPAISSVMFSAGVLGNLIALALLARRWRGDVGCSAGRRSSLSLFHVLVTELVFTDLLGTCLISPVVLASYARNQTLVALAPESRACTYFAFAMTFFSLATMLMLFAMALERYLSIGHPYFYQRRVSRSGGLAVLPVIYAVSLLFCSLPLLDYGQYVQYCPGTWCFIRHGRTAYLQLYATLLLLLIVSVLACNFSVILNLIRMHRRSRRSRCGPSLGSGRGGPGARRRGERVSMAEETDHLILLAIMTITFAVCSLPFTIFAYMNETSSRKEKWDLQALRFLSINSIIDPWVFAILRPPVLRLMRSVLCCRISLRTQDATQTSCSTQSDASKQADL
How it was run: (§2)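 Radioligand displacement assays on a human prostanoid receptor panel (EP2, EP4, FP, IP). IC50 values reported in µM.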

[10] = target: Prostaglandin E2 receptor EP4 subtype (Homo sapiens, UniProt P35408); assay: Binding affinity to human EP4 receptor by radioligand displacement assay; how it was run: as §2
Prostaglandin E2 receptor EP4 subtype, sequence (P35408 whole entry): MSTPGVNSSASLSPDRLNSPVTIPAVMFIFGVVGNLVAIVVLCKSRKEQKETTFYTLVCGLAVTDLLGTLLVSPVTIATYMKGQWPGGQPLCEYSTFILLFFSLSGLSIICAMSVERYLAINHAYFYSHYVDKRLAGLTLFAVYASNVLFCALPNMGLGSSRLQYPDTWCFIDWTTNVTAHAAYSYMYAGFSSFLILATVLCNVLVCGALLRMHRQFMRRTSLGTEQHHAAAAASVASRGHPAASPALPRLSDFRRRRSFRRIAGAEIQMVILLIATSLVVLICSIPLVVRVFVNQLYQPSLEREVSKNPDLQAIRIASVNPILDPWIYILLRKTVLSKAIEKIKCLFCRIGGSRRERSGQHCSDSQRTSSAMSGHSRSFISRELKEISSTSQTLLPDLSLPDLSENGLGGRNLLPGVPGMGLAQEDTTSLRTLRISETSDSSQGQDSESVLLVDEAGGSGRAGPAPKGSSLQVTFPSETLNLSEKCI

[11] = target: Prostaglandin F2-alpha receptor (Homo sapiens, UniProt P43088); assay: Binding affinity to human FP receptor by radioligand displacement assay; how it was run: as §2
Prostaglandin F2-alpha receptor, sequence (P43088 whole entry): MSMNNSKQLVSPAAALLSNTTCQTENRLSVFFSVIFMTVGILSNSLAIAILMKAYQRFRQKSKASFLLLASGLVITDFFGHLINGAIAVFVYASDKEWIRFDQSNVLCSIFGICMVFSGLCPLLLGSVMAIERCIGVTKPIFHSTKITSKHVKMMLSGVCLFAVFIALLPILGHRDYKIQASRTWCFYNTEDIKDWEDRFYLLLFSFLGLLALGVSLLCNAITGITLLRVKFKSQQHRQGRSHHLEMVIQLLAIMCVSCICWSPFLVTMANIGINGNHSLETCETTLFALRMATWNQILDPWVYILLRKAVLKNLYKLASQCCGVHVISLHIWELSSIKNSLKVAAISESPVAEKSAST

Prostacyclin receptor = Prostacyclin receptor (Homo sapiens, UniProt P43119); assay: Binding affinity to human IP receptor by radioligand displacement assay; how it was run: as §2
Prostacyclin receptor, sequence (P43119 whole entry): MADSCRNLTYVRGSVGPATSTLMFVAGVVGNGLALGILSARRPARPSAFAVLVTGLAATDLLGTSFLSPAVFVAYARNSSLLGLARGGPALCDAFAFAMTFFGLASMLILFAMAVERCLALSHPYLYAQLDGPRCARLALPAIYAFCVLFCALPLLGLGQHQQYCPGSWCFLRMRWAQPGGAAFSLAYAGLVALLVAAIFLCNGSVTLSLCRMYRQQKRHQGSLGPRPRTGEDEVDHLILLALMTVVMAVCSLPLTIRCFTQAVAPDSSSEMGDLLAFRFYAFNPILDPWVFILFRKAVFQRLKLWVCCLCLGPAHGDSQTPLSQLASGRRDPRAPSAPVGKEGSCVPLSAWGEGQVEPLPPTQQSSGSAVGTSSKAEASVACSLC

Cytochrome P450 3A4 [12] = target: T2, Cytochrome P450 3A4; assay: Inhibition of human CYP3A4 using dibenzylfluorescein as substrate; assay type: ADME
How it was run: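 Inhibition of human CYP3A4 with dibenzylfluorescein (DBF) as substrate. Values given as IC50.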

Cytochrome P450 2C9 = Cytochrome P450 2C9 (Homo sapiens, UniProt P11712); assay: Inhibition of human CYP2C9; assay type: ADME
Cytochrome P450 2C9, sequence (P11712 whole entry): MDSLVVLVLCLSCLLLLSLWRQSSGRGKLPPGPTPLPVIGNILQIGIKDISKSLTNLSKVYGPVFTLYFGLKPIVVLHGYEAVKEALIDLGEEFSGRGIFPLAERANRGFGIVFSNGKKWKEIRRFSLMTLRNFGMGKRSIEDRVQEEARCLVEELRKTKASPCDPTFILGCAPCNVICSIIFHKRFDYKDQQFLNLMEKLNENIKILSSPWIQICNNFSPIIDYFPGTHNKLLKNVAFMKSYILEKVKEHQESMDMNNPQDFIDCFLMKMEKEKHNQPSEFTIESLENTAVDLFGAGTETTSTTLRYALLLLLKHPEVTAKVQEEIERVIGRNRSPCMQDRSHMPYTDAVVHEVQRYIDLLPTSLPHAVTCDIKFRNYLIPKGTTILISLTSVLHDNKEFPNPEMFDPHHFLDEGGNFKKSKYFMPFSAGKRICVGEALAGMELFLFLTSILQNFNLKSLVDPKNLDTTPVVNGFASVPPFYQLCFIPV

Cytochrome P450 1A2 = target: T3, Cytochrome P450 1A2 (Homo sapiens, UniProt P05177); assay: Inhibition of human CYP1A2; assay type: ADME
T3 sequence (P05177 whole entry): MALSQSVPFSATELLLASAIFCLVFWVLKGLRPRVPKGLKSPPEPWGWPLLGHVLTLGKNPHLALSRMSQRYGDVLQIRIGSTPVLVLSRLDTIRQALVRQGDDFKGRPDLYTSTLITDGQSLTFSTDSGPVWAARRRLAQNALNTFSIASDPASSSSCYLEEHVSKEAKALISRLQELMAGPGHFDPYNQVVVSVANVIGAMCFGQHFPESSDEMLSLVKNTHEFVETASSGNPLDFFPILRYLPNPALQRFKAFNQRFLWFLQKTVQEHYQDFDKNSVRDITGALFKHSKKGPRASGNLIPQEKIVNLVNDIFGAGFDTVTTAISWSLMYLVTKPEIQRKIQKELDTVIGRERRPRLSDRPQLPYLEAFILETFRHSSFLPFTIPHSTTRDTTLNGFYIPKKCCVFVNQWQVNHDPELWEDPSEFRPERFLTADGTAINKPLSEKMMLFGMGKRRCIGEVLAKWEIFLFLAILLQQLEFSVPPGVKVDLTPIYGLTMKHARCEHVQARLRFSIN

Cytochrome P450 2D6 = Cytochrome P450 2D6 (Homo sapiens, UniProt P10635); assay: Inhibition of human CYP2D6; assay type: ADME
Cytochrome P450 2D6, sequence (P10635 whole entry): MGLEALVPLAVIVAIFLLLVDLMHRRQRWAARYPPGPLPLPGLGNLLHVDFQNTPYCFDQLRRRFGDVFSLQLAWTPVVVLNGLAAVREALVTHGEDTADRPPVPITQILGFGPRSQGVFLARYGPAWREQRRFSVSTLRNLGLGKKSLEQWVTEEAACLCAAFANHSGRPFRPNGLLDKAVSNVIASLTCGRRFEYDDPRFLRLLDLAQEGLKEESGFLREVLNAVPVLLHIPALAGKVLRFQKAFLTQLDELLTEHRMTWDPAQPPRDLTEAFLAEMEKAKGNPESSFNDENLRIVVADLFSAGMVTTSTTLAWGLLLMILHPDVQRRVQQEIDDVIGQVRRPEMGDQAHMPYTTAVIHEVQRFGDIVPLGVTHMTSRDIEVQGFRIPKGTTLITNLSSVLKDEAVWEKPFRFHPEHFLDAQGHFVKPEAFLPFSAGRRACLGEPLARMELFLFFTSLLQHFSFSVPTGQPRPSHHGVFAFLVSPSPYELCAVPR

[13] = Metabolic stability in monkey liver microsomes assessed as parent compound remaining after 30 mins; assay type: ADME, Macaca mulatta, Microsome; settings: rhesus monkey, read-out: Stability; how it was run: as §1
[14] = assessed as parent compound remaining after 30 mins; settings: read-out: Stability
[15] = Half life in rat at 6 mg/kg, iv; assay type: ADME, organism-based; parameters: dose 6 mg/kg, route intravenous; settings: in vivo
How it was run: (§3)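 Single iv dose of 6 mg/kg given to mouse and to rat. Half-life in hours derived from the plasma pharmacokinetic parameters, alongside predicted clearance and steady-state volume of distribution.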

[16] = Half life in mouse at 6 mg/kg, iv; assay type: ADME, organism-based; parameters: dose 6 mg/kg, route intravenous; settings: in vivo; how it was run: as §3

SMILES	IC50 [1] [nM]	IC50 [2] [nM]	remaining at 0.5 h [3] [%]	remaining at 0.5 h [4] [%]	remaining at 0.5 h [5] [%]	IC50 (Rattus norvegicus) [nM]	inhibition (INH) (Cytochrome P450 3A4 [7])	other results
CC1C(=O)N(Cc2ccc3ccccc3c2)c2c(/C=C/C(=O)NS(=O)(=O)c3cc(Cl)c(Cl)s3)cccc21 (centres undefined)	4.4	3.2	48.2	8	67.7	–	–	remaining at 0.5 h [6]: 67.7%; EC50 (Rattus norvegicus): 2 nM
O=C(/C=C/c1cccc2c1N(Cc1ccc3ccccc3c1)C(=O)C2(F)F)NS(=O)(=O)c1cccs1	202	–	–	–	–	> 800	Active	IC50 [8]: Active
O=C(/C=C/c1cccc2c1N(Cc1ccc3ccccc3c1)C(=O)C2O)NS(=O)(=O)c1cc(F)c(F)cc1F (centres undefined)	0.6	9.4	95.6	99.7	73.5	–	Not Active	EC50 (Rattus norvegicus): 69 nM; IC50 [9]: > 20 µM; IC50 [10]: 8.7 µM; IC50 [11]: > 20 µM; IC50 (Prostacyclin receptor): > 20 µM; inhibition (INH) (Cytochrome P450 3A4 [12]): Active; inhibition (INH) (Cytochrome P450 2C9): Active; inhibition (INH) (Cytochrome P450 1A2): Not Active; inhibition (INH) (Cytochrome P450 2D6): Not Active
O=C(/C=C/c1cccc2c1N(Cc1ccc(Cl)cc1Cl)C(=O)C2(F)F)NS(=O)(=O)c1ccc(Cl)c(Cl)c1	0.2	5.5	73.1	70.4	82.8	> 800	Active	–
O=C(/C=C/c1cccc2c1N(Cc1ccc(Cl)cc1Cl)C(=O)C2)NS(=O)(=O)c1cc(Cl)c(Cl)s1	2.9	92.8	76.8	46.3	56.8	–	–	remaining at 0.5 h [13]: 76.9%
O=C(/C=C/c1cccc2c1N(Cc1ccc3ccccc3c1)C(=O)C21OCCO1)NS(=O)(=O)c1cccs1	13	679	–	–	–	–	–	remaining at 0.5 h [14]: 37.8%
O=C(/C=C/c1cccc2c1N(Cc1ccc3ccccc3c1)C(=O)C2)NS(=O)(=O)c1cc(Cl)c(Cl)s1	1.3	5.4	105	32.9	63.8	–	–	remaining at 0.5 h [6]: 79.5%; EC50 (Rattus norvegicus): 27 nM
O=C(/C=C/c1cccc2c1N(Cc1ccc(Cl)cc1Cl)C(=O)C2(F)F)NS(=O)(=O)c1cccs1	237	–	–	–	–	> 800	Active	IC50 [8]: Active
O=C(/C=C/c1cccc2c1N(Cc1ccc3ccccc3c1)C(=O)C2(F)F)NS(=O)(=O)c1cc(Cl)c(Cl)s1	11.6	20.8	79.3	71.8	80.7	> 800	Active	–
O=C(/C=C/c1cccc2c1N(Cc1ccc(Cl)cc1Cl)C(=O)C2(F)F)NS(=O)(=O)c1cc(Cl)c(Cl)s1	3.8	64	94.4	94.8	100	> 800	Active	remaining at 0.5 h [6]: 83.3%; remaining at 0.5 h [13]: 67.3%
O=C(/C=C/c1cccc2c1N(Cc1ccc3ccccc3c1)C(=O)C2(F)F)NS(=O)(=O)c1ccc(Cl)c(Cl)c1	0.3	4.5	79.4	62.1	41.3	> 800	Active	–
O=C(/C=C/c1cccc2c1N(Cc1ccc(F)c(F)c1)C(=O)C2(CO)CO)NS(=O)(=O)c1ccc(F)c(F)c1	45.4	–	–	–	–	–	–	IC50 [8]: Active
CC1C(=O)N(Cc2ccc3ccccc3c2)c2c(/C=C/C(=O)NS(=O)(=O)c3cccs3)cccc21 (centres undefined)	3.5	96.5	43.5	48	32.6	–	–	remaining at 0.5 h [6]: 81.8%; remaining at 0.5 h [13]: 35.3%
O=C(/C=C/c1cccc2c1N(Cc1ccc(Cl)cc1Cl)C(=O)C21OCCO1)NS(=O)(=O)c1cc(Cl)c(Cl)s1	3.8	–	–	–	–	–	–	IC50 [8]: Active; remaining at 0.5 h [14]: 28.4%
O=C(/C=C/c1cccc2c1N(Cc1ccc(Cl)cc1Cl)C(=O)C2(F)F)NS(=O)(=O)c1ccc(F)c(F)c1	0.2	6.5	74.4	80.1	71	> 800	Active	–
O=C(/C=C/c1cccc2c1N(Cc1ccc3ccccc3c1)C(=O)C2O)NS(=O)(=O)c1ccc(F)cc1 (centres undefined)	0.9	19.4	97.7	103	83.4	–	Not Active	EC50 (Rattus norvegicus): 63 nM; IC50 [9]: > 20 µM; IC50 [10]: 15.1 µM; IC50 [11]: > 20 µM; IC50 (Prostacyclin receptor): > 20 µM; inhibition (INH) (Cytochrome P450 3A4 [12]): Active; inhibition (INH) (Cytochrome P450 2C9): Active; inhibition (INH) (Cytochrome P450 1A2): Not Active; inhibition (INH) (Cytochrome P450 2D6): Not Active; half-life [15]: 105 min; half-life [16]: 126 min
O=C(/C=C/c1cccc2c1N(Cc1ccc3ccccc3c1)C(=O)C2O)NS(=O)(=O)c1ccc(F)c(F)c1 (centres undefined)	1.6	7.6	89.3	87.9	72.7	–	Not Active	EC50 (Rattus norvegicus): 87 nM; IC50 [9]: > 20 µM; IC50 [10]: 2.3 µM; IC50 [11]: > 20 µM; IC50 (Prostacyclin receptor): > 20 µM; inhibition (INH) (Cytochrome P450 3A4 [12]): Active; inhibition (INH) (Cytochrome P450 2C9): Active; inhibition (INH) (Cytochrome P450 1A2): Not Active; inhibition (INH) (Cytochrome P450 2D6): Not Active
O=C(/C=C/c1cccc2c1N(Cc1ccc3ccccc3c1)C(=O)C2(F)F)NS(=O)(=O)c1cc(F)c(F)cc1F	0.3	9.3	68.8	54.2	47.9	> 800	Active	–
O=C(/C=C/c1cccc2c1N(Cc1ccc(Cl)cc1Cl)C(=O)C2(F)F)NS(=O)(=O)c1cccc(Cl)c1	0.2	7.7	66.6	62.2	31.2	> 800	Active	–
O=C(/C=C/c1cccc2c1N(Cc1ccc3ccccc3c1)C(=O)C2(F)F)NS(=O)(=O)c1ccc(F)c(F)c1	0.2	5	68.1	45	47.1	> 800	Active	–
O=C(/C=C/c1cccc2c1N(Cc1ccc3ccccc3c1)C(=O)C2(F)F)NS(=O)(=O)c1cccc(Cl)c1	0.1	1.9	64.5	21	21.6	> 800	Active	–
O=C(/C=C/c1cccc2c1N(Cc1ccc(Cl)cc1Cl)C(=O)C2(F)F)NS(=O)(=O)c1cc(F)c(F)cc1F	0.2	5.6	74.6	77.4	60.6	> 800	Active	–
O=C(/C=C/c1cccc2c1N(Cc1ccc(Cl)cc1Cl)C(=O)C2)NS(=O)(=O)c1cccs1	56	–	–	–	–	–	–	IC50 [8]: Active
